Consider two molecules from ChEMBL document CHEMBL4118021, “Studies of TAK1-centered polypharmacology with novel covalent TAK1 inhibitors” (Bioorg Med Chem, 2017).

Activity calls are given as the source filed them. No cut-off for these calls is given here.

The target of assay [1] is Citrate synthase, mitochondrial (Homo sapiens) (UniProt O75390). The experiment in a line: Binding affinity to CS in human NCI-H358 cells at 1 uM by mass spectrometry based pull down assay. The class given is cell-based.
In assay [2] the target is Delta-1-pyrroline-5-carboxylate synthase (Homo sapiens) (UniProt P54886). The experiment in a line: Binding affinity to ALDH18A1 in human NCI-H358 cells at 1 uM by mass spectrometry based pull down assay. The class given is cell-based. In outline: (§1)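 NCI-H23 or NCI-H358 cells were grown and lysed. Lysates were incubated overnight at 4 °C with 1 μM biotinylated covalent probe or DMSO, then pulled down on streptavidin beads. Proteins were run on polyacrylamide gels and stained with Coomassie. Bands were excised, digested and identified by mass spectrometry.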

Assay [3] concerns the target Y-box-binding protein 1 (Homo sapiens) (UniProt P67809). Nature of the assay: Binding affinity to YBX1 in human NCI-H358 cells at 1 uM by mass spectrometry based pull down assay. Type of assay: cell-based.
For assay [4], the target named is Serine/threonine-protein phosphatase 2A catalytic subunit beta isoform (Homo sapiens) (UniProt P62714). The experiment in a line: Binding affinity to PPP2CB in human NCI-H358 cells at 1 uM by mass spectrometry based pull down assay. The class given is cell-based.
The target of assay [5] is Tyrosine-protein kinase Yes (Homo sapiens) (UniProt P07947). Nature of the assay: Binding affinity to YES1 in human NCI-H23 cells at 1 uM by mass spectrometry based pull down assay. The class given is cell-based.
Assay [6] has as its target Serine/threonine-protein phosphatase PP1-alpha catalytic subunit (Homo sapiens) (UniProt P62136). Nature of the assay: Binding affinity to PPP1CA in human NCI-H23 cells at 1 uM by mass spectrometry based pull down assay. Type of assay: cell-based.
The target in assay [7] is Peroxiredoxin-4 (Homo sapiens) (UniProt Q13162). The experiment in a line: Binding affinity to PRDX4 in human NCI-H23 cells at 1 uM by mass spectrometry based pull down assay. The class given is cell-based.
For assay [8], the target named is DNA replication licensing factor MCM4 (Homo sapiens) (UniProt P33991). Nature of the assay: Binding affinity to MCM4 in human NCI-H358 cells at 1 uM by mass spectrometry based pull down assay. Type of assay: cell-based.
Assay [9] deals with Clathrin heavy chain 1 (Homo sapiens) (UniProt Q00610). The experiment in a line: Binding affinity to CLTC in human NCI-H23 cells at 1 uM by mass spectrometry based pull down assay. The class given is cell-based.
Assay [10] addresses Calcyclin-binding protein (Homo sapiens) (UniProt Q9HB71). The experiment in a line: Binding affinity to CACYBP in human NCI-H358 cells at 1 uM by mass spectrometry based pull down assay. Type of assay: cell-based.
The target in assay [11] is 80S Ribosome (Homo sapiens) (UniProt P08865+P42677+P62753+P15880+P23396+P61247+P62701+P22090+P46782+P62081+P62241+P46781+P46783+P62280+P25398+P62277+P62263+P62841+P62244+P62249+P08708+P62269+P39019+P60866+P63220+P62266+P62847+P62851+P62854+P62979+P62857+P62273+P62861+P39023+P36578+P46777+Q02878+P18124+P62424+P62917+P32969+P27635+P62906+P62913+P30050+P26373+P40429+P50914+P61313+P18621+Q07020+Q02543+P84098+P46778+P35268+P62829+P62750+P83731+P61254+P61353+P46776+P46779+P47914+P62888+P62899+P62910+P49207+P42766+P18077+Q9Y3U8+P83881+P61927+P61513+P63173+P62891+P62945+P05388+P05386). The experiment in a line: Binding affinity to RPS24 in human NCI-H23 cells at 1 uM by mass spectrometry based pull down assay. Type of assay: cell-based.

Assay [12] deals with Mitogen-activated protein kinase kinase kinase 20 (Homo sapiens) (UniProt Q9NYL2). The experiment in a line: Binding affinity to ZAK in human NCI-H23 cells at 1 uM by mass spectrometry based pull down assay. Type of assay: cell-based.
Assay [13] deals with Heterogeneous nuclear ribonucleoprotein D0 (Homo sapiens) (UniProt Q14103). The experiment in a line: Binding affinity to HNRNPD in human NCI-H358 cells at 1 uM by mass spectrometry based pull down assay. Type of assay: cell-based.
In assay [14] the target is MAP kinase-interacting serine/threonine-protein kinase 2 (Homo sapiens) (UniProt Q9HBH9). Nature of the assay: Binding affinity to MKNK2 in human NCI-H358 cells at 1 uM by mass spectrometry based pull down assay. The class given is cell-based.
In assay [15] the target is Neuroblast differentiation-associated protein AHNAK (Homo sapiens) (UniProt Q09666). Nature of the assay: Binding affinity to AHNAK in human NCI-H23 cells at 1 uM by mass spectrometry based pull down assay. The class given is cell-based. In outline: as §1
The target in assay [16] is Glycogen synthase kinase-3 alpha (Homo sapiens) (UniProt P49840). Nature of the assay: Binding affinity to GSK3A in human NCI-H23 cells at 1 uM by mass spectrometry based pull down assay. Type of assay: cell-based.
For assay [17], the target named is Protein CIP2A (Homo sapiens) (UniProt Q8TCG1). Nature of the assay: Binding affinity to KIAA1524 in human NCI-H23 cells at 1 uM by mass spectrometry based pull down assay. The class given is cell-based.
In assay [18] the target is Ketosamine-3-kinase (Homo sapiens) (UniProt Q9HA64). Nature of the assay: Binding affinity to FN3KRP in human NCI-H358 cells at 1 uM by mass spectrometry based pull down assay. The class given is cell-based.
Assay [19] addresses Glycogen phosphorylase, brain form (Homo sapiens) (UniProt P11216). The experiment in a line: Binding affinity to PYGB in human NCI-H358 cells at 1 uM by mass spectrometry based pull down assay. The class given is cell-based.
Assay [20] concerns the target Dihydropyrimidinase-related protein 2 (Homo sapiens) (UniProt Q16555). The experiment in a line: Binding affinity to DPYSL2 in human NCI-H23 cells at 1 uM by mass spectrometry based pull down assay. The class given is cell-based.
Assay [21] deals with Deoxyribose-phosphate aldolase (Homo sapiens) (UniProt Q9Y315). The experiment in a line: Binding affinity to DERA in human NCI-H23 cells at 1 uM by mass spectrometry based pull down assay. Type of assay: cell-based.
For assay [22], the target named is E3 ubiquitin-protein ligase TRIM33 (Homo sapiens) (UniProt Q9UPN9). Nature of the assay: Binding affinity to TRIM33 in human NCI-H23 cells at 1 uM by mass spectrometry based pull down assay. Type of assay: cell-based.
Assay [23] concerns the target MAP kinase-activated protein kinase 5 (Homo sapiens) (UniProt Q8IW41). Nature of the assay: Binding affinity to MAPKAPK5 in human NCI-H358 cells at 1 uM by mass spectrometry based pull down assay. Type of assay: cell-based.
Assay [24] deals with ADP-ribosylation factor-like protein 8B (Homo sapiens) (UniProt Q9NVJ2). Nature of the assay: Binding affinity to ARL8B in human NCI-H358 cells at 1 uM by mass spectrometry based pull down assay. The class given is cell-based.
Assay [25] addresses General vesicular transport factor p115 (Homo sapiens) (UniProt O60763). The experiment in a line: Binding affinity to USO1 in human NCI-H358 cells at 1 uM by mass spectrometry based pull down assay. Type of assay: cell-based.
For assay [26], the target named is TGF-beta receptor type-2 (Homo sapiens) (UniProt P37173). The experiment in a line: Inhibition of human TGFBR2 (218 to 567 residues) expressed in bacterial expression system assessed as enzyme activity at 10 uM by KINOMEScan assay relative to control. Further details: scale not given: the % may be the effect or the level left. In a few lines: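 In vitro ATP-site competition binding assay across a panel of 456 kinases, with compound tested at 1 and 10 μM.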

General vesicular transport factor p115 (Homo sapiens), sequence (O60763 whole entry, the tested form may be a part): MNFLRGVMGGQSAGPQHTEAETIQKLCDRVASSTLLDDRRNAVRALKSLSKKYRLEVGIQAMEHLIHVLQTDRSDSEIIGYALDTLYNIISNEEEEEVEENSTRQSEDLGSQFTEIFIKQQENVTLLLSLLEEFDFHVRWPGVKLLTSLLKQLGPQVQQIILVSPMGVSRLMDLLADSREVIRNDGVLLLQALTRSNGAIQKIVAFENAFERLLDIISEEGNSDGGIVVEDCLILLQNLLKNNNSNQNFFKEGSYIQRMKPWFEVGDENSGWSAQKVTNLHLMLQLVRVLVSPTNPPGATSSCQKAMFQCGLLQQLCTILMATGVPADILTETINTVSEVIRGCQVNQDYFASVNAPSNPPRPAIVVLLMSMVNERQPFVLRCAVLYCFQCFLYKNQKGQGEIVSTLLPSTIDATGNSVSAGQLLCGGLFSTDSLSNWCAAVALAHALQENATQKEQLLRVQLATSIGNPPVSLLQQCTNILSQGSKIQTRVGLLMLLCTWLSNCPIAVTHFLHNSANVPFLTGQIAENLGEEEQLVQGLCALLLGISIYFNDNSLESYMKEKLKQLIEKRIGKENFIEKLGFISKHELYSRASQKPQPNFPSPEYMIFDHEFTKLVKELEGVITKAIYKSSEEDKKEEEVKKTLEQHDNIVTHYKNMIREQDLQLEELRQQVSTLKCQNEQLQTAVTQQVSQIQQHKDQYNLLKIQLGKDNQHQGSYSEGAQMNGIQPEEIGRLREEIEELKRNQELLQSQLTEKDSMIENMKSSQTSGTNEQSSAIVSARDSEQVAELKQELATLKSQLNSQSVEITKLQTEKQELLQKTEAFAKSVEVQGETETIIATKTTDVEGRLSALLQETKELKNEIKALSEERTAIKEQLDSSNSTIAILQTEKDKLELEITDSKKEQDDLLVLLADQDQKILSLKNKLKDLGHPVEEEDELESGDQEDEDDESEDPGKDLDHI
Glycogen phosphorylase, brain form (Homo sapiens), sequence (P11216 whole entry): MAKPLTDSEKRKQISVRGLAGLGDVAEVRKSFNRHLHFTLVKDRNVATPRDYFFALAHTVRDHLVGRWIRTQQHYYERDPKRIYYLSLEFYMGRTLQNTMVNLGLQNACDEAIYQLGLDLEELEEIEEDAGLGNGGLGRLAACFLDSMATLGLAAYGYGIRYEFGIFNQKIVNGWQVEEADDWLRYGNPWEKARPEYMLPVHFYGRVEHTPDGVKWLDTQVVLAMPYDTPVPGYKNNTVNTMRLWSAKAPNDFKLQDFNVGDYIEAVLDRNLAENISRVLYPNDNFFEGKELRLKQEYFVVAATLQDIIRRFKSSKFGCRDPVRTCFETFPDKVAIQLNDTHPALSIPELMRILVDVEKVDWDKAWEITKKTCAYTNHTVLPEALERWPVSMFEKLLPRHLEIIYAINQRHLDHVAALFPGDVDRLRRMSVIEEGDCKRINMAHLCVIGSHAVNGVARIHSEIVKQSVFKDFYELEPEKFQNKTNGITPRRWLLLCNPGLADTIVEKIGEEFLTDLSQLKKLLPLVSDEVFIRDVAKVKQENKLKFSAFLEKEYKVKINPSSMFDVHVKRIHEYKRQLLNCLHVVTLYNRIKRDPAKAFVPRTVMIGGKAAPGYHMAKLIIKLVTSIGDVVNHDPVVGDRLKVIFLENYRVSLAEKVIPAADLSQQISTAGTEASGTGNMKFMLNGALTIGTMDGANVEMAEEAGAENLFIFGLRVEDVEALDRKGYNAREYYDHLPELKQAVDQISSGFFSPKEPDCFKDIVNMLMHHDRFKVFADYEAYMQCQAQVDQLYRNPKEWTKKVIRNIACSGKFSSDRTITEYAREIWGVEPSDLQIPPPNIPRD
MAP kinase-interacting serine/threonine-protein kinase 2 (Homo sapiens), sequence (Q9HBH9 whole entry, looked up): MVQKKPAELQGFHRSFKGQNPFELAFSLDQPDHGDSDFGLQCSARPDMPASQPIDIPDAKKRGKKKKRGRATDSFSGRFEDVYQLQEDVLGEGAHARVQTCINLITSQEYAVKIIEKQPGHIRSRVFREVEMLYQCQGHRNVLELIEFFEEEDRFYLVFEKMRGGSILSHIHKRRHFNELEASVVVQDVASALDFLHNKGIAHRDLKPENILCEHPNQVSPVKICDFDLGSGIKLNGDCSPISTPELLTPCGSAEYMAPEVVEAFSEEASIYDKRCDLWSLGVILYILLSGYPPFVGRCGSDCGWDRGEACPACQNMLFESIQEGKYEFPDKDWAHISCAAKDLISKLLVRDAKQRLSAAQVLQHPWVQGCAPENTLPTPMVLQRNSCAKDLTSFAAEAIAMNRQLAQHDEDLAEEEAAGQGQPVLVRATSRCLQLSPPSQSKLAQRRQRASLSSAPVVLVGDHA
Serine/threonine-protein phosphatase PP1-alpha catalytic subunit (Homo sapiens), sequence (P62136 whole entry): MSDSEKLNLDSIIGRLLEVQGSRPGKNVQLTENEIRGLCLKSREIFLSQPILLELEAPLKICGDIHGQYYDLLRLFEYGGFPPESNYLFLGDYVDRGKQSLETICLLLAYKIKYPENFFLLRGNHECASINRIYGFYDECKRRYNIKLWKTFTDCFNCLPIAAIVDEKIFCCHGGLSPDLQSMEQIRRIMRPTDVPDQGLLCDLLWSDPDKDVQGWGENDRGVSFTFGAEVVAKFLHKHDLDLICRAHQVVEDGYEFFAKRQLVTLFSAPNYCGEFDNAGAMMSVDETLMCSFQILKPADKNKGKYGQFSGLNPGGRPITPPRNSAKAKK
Citrate synthase, mitochondrial (Homo sapiens), sequence (O75390 whole entry): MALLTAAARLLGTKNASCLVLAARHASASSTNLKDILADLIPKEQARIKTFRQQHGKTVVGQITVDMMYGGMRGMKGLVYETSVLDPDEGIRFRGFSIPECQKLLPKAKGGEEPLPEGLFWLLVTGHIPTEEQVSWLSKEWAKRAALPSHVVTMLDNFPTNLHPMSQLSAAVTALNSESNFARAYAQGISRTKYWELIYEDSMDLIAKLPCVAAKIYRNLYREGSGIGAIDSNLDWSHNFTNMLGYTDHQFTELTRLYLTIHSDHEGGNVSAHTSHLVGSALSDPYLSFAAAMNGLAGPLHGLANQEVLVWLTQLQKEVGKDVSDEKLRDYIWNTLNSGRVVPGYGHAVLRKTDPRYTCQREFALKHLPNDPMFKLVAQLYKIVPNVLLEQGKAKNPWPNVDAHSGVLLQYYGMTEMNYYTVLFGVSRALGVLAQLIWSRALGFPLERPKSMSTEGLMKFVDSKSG
ADP-ribosylation factor-like protein 8B (Homo sapiens), sequence (Q9NVJ2 whole entry): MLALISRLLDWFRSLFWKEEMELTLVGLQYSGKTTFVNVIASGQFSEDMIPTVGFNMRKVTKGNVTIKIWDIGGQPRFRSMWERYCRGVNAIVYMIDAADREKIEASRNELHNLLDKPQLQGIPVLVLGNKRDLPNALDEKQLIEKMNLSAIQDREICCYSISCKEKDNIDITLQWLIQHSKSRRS
Y-box-binding protein 1 (Homo sapiens), sequence (P67809 whole entry, canonical isoform): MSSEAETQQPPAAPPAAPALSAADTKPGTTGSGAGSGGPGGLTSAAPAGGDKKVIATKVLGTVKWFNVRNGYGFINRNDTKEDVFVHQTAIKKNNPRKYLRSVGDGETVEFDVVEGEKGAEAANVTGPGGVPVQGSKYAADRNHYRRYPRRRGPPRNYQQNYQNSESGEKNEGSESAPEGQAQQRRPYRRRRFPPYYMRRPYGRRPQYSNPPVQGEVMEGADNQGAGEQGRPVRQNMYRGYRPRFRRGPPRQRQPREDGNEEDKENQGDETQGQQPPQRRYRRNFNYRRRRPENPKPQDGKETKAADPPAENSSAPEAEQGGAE
Delta-1-pyrroline-5-carboxylate synthase (Homo sapiens), sequence (P54886 whole entry): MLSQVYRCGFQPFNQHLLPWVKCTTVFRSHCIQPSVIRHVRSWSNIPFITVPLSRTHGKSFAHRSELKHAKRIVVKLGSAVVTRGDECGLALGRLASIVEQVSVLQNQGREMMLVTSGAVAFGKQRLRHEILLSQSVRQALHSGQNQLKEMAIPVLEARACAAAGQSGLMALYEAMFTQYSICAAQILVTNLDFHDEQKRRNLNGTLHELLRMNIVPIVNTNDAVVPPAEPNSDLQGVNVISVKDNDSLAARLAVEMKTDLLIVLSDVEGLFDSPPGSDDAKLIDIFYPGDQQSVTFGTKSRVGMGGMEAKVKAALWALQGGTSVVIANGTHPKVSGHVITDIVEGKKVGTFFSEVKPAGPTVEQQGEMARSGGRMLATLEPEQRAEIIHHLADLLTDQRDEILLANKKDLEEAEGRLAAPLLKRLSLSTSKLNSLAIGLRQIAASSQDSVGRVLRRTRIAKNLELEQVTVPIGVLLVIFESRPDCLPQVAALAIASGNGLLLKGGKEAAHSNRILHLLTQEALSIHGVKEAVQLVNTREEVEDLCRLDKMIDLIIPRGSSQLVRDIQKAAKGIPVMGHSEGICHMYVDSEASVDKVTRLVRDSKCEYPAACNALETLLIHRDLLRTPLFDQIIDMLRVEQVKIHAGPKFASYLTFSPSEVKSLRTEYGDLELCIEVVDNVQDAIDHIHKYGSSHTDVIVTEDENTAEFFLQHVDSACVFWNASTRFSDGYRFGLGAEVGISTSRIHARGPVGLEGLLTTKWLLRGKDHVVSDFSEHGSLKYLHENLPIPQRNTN
Glycogen synthase kinase-3 alpha (Homo sapiens), sequence (P49840 2-483 limits assumed): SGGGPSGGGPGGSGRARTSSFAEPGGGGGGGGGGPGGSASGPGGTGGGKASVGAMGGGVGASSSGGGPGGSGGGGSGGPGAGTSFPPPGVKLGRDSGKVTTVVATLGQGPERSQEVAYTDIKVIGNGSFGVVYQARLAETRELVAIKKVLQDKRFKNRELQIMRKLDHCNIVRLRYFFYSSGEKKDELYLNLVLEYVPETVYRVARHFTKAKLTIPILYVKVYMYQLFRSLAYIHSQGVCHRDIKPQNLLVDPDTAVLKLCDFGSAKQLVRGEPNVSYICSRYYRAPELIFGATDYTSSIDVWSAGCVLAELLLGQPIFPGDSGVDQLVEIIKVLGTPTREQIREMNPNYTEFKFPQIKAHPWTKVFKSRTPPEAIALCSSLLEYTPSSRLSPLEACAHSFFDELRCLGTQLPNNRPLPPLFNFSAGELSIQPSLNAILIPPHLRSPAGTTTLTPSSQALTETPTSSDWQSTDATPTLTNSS

As to `C=CC(=O)Nc1ccccc1Nc1nc(Nc2ccc(N3CCN(CCOCCOCCOCCNC(=O)CCCC[C@@H]4SC[C@@H]5NC(=O)N[C@@H]54)CC3)cc2)ncc1Cl`, the outcome in assay [1], in assay [2], in assay [3], in assay [4], in assay [5] and in assay [6] was Active. The result in [7], in [8], in assay [9], in assay [10], in assay [11] and in [12] was Active. For the same molecule, the outcome in assay [13], in assay [14], in assay [15], in assay [16], in assay [17] and in assay [18] was Active. Also, the result in [19], in [20], in assay [21], in assay [22], in assay [23] and in assay [24] was Active. In addition, the outcome in [25] was Active.
In the case of `COc1cc(O)c2c(c1)/C=C/C[C@H](O)[C@H](O)C(=O)/C=C\C[C@H](C)OC2=O`, the Activity in [26] is 0.9%.
